Legend:
Format in all cases: functional
[1] = test system: Trichostrongylus colubriformis; assay: Anthelmintic activity against levamisole-resistant Trichostrongylus colubriformis isolate by larva development assay
Procedure, shortened: (§1)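 Larval development assay: test compounds were embedded in an agar-based nutritive medium that supports development from eggs to third-stage larvae (L3). Plates were incubated for 6 days at 28 °C and 80% relative humidity, and egg hatching and larval development were recorded. Values are means of three experiments.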

Haemonchus contortus [2] = assay: Anthelmintic activity against benzimidazole-resistant Haemonchus contortus isolate by larva development assay; procedure, shortened: as §1
[3] = test system: Trichostrongylus colubriformis; assay: Anthelmintic activity against Trichostrongylus colubriformis infected in gerbils assessed as reduction in worm count at 3.2 mg/kg, po; design: scale not given: the % may be the effect or the level left
Procedure, shortened: (§2)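 Gerbils (Meriones unguiculatus) were artificially infected with H. contortus larvae 6 days, or T. colubriformis larvae 5 days, before treatment. They were then dosed orally or subcutaneously, and controls received a placebo formulation. Three days post-treatment the animals were sacrificed and dissected for worm recovery.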

Haemonchus contortus [4] = assay: Anthelmintic activity against Haemonchus contortus infected in gerbils assessed as reduction in worm count at 3.2 mg/kg, po; design: scale not given: the % may be the effect or the level left; procedure, shortened: as §2
Haemonchus contortus [5] = assay: Anthelmintic activity against Haemonchus contortus infected in gerbils assessed as reduction in worm count at 10 mg/kg, po; design: scale not given: the % may be the effect or the level left; procedure, shortened: as §2
[6] = test system: Trichostrongylus colubriformis; assay: Anthelmintic activity against Trichostrongylus colubriformis infected in gerbils assessed as reduction in worm count at 10 mg/kg, po; design: scale not given: the % may be the effect or the level left; procedure, shortened: as §2
[7] = test system: Trichostrongylus colubriformis; assay: Anthelmintic activity against Trichostrongylus colubriformis infected in gerbils assessed as reduction in worm count at 1 mg/kg, sc; design: scale not given: the % may be the effect or the level left; settings: route subcutaneous; procedure, shortened: as §2
[8] = test system: Trichostrongylus colubriformis; assay: Anthelmintic activity against Trichostrongylus colubriformis infected in gerbils assessed as reduction in worm count at 1 mg/kg, po; design: scale not given: the % may be the effect or the level left; procedure, shortened: as §2
Haemonchus contortus [9] = assay: Anthelmintic activity against Haemonchus contortus infected in gerbils assessed as reduction in worm count at 1 mg/kg, po; design: scale not given: the % may be the effect or the level left; procedure, shortened: as §2
Haemonchus contortus [10] = assay: Anthelmintic activity against Haemonchus contortus infected in gerbils assessed as reduction in worm count at 1 mg/kg, sc; design: scale not given: the % may be the effect or the level left; settings: route subcutaneous; procedure, shortened: as §2

| Compound | EC100 [1] [ppm] | EC100 (Haemonchus contortus [2]) [ppm] | Activity [3] [%] | Activity (Haemonchus contortus [4]) [%] | Activity (Haemonchus contortus [5]) [%] | Activity [6] [%] | Activity [7] [%] | Activity [8] [%] | Activity (Haemonchus contortus [9]) [%] | Activity (Haemonchus contortus [10]) [%] |
| --- | --- | --- | --- | --- | --- | --- | --- | --- | --- | --- |
| CC(C#N)(COc1ccccc1C(F)(F)F)NC(=O)c1ccccc1 (configuration not stated) | >10 | 10 |  |  |  |  |  |  |  |  |
| CC(C#N)(COc1cc(Cl)ccc1Cl)NC(=O)c1ccc(OC(F)(F)F)cc1 (configuration not stated) | 0.032 | 0.01 | 89 | 68 |  |  |  |  |  |  |
| CC(C#N)(COc1cccc(Cl)c1Cl)NC(=O)c1ccc(C(F)(F)F)cc1 (configuration not stated) | 0.1 | 0.1 |  |  | 84 | 67 |  |  |  |  |
| CC(C#N)(COc1c(F)cc(F)cc1F)NC(=O)c1ccc(OC(F)(F)F)cc1 (configuration not stated) | >10 | >10 |  |  |  |  |  |  |  |  |
| CC(C#N)(COc1cc(F)c(F)cc1Br)NC(=O)c1ccc(OC(F)(F)F)cc1 (configuration not stated) | 0.032 | 0.01 | 97 | 100 |  |  |  |  |  |  |
| CC(C#N)(COc1cc(C#N)ccc1C(F)(F)F)NC(=O)c1ccc(C(F)(F)F)cc1 (configuration not stated) | 0.1 | 0.032 |  |  |  |  | 72 | 87 | 97 | 90 |
| CC(C#N)(COc1ccccc1F)NC(=O)c1ccc(C(F)(F)F)cc1 (configuration not stated) | 1 | 1 |  |  |  |  |  |  |  |  |
| CC(C#N)(COc1ccc(C#N)cc1C(F)(F)F)NC(=O)c1ccc(OC(F)(F)F)cc1 (configuration not stated) | 0.1 | 0.032 |  |  |  |  | 97 | 98 | 95 | 91 |
| CC(C#N)(COc1cc(C#N)ccc1C(F)(F)F)NC(=O)c1ccc(OC(F)(F)F)cc1 (configuration not stated) | 0.032 | 0.01 |  |  |  |  | 75 | 85 | 95 | 97 |
| CC(C#N)(COc1ccccc1C(F)(F)F)NC(=O)c1ccc(SC(F)(F)F)cc1 (configuration not stated) | 0.032 | 0.032 |  |  | 77 | 99 |  |  |  |  |
| CC(C#N)(COc1ccccc1Br)NC(=O)c1ccc(OC(F)(F)F)cc1 (configuration not stated) | 0.032 | 0.032 |  |  | 97 | 99 |  |  |  |  |
| CC(C#N)(COc1cc(F)c(F)cc1C(F)(F)F)NC(=O)c1ccc(C(F)(F)F)cc1 (configuration not stated) | 0.032 | 0.032 |  |  |  |  | 90 | 91 | 89 | 94 |
| CC(C#N)(COc1ccccc1Cl)NC(=O)c1ccc(OC(F)(F)F)cc1 (configuration not stated) | 0.032 | 0.032 |  |  |  |  |  |  |  |  |
| CC(C#N)(COc1cc(F)ccc1Br)NC(=O)c1ccc(OC(F)(F)F)cc1 (configuration not stated) | 0.1 | 0.01 | 99 | 90 |  |  |  |  |  |  |
| CC(C#N)(COc1ccccc1Cl)NC(=O)c1ccc(Cl)cc1 (configuration not stated) | 0.32 | 0.32 |  |  |  |  |  |  |  |  |
| CC(C#N)(COc1cc(C#N)ccc1C(F)(F)F)NC(=O)c1ccc(SC(F)(F)F)cc1 (configuration not stated) | 0.032 | 0.01 |  |  |  |  | 84 | 100 | 100 | 99 |
| CC(C#N)(COc1c(Cl)cccc1Cl)NC(=O)c1ccc(C(F)(F)F)cc1 (configuration not stated) | >10 | >10 |  |  |  |  |  |  |  |  |
| CC(C#N)(COc1cc(F)ccc1Cl)NC(=O)c1ccc(OC(F)(F)F)cc1 (configuration not stated) | 0.032 | 0.01 | 79 | 92 |  |  |  |  |  |  |
| CC(C#N)(COc1ccccc1Cl)NC(=O)c1ccc(C(F)(F)F)cc1 (configuration not stated) | 0.032 | 0.032 |  |  | 88 | 19 |  |  |  |  |
| CC(C#N)(COc1cc(F)c(F)cc1C(F)(F)F)NC(=O)c1ccc(OC(F)(F)F)cc1 (single isomer, unassigned; (+)) | 3.2 | 1 |  |  |  |  |  |  |  |  |
| CC(C#N)(COc1cc(F)c(F)cc1C(F)(F)F)NC(=O)c1ccc(SC(F)(F)F)cc1 (configuration not stated) | 0.032 | 0.032 |  |  |  |  | 90 | 98 | 84 | 73 |

Source: ChEMBL document CHEMBL1145606, “Discovery of amino-acetonitrile derivatives, a new class of synthetic anthelmintic compounds” (2008)
